Data taken from ChEMBL document CHEMBL1157505, “Design and in vitro characterization of highly sst2-selective somatostatin antagonists suitable for radiotargeting” (J Med Chem, 2008).
Active and inactive are the calls of the source. The calls are words filed in the database; no cut-off is given here.

biological target: Somatostatin receptor type 2 (Homo sapiens, UniProt P30874); assay: Antagonist activity at T7 epitope tagged human cloned sst2 expressed in HEK293 cells assessed as intracellular calcium release upto 10 uM; type: functional, cell-based
Sequence (P30874 whole entry): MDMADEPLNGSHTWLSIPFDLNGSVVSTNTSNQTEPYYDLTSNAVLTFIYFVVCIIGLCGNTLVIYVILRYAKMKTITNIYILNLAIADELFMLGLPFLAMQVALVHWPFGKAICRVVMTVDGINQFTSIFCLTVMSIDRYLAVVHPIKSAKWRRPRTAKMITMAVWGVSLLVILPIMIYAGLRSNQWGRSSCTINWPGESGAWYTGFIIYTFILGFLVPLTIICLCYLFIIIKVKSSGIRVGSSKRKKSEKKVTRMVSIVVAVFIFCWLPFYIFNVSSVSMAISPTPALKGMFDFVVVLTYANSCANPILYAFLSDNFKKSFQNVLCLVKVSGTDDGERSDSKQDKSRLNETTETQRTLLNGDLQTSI
In short: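 HEK-sst2 cells seeded on poly-D-lysine, cultured 1 day, loaded with Fluo-4NW dye (assay buffer HBSS/20 mM HEPES, 2.5 mM probenecid) 30 min 37 °C plus 30 min RT. Analogues alone up to 10 μM, or [Tyr3]-octreotide with 100-fold excess analogue; fluorescence (ex 485/em 520 nm) recorded 60 s at RT; percentage of ionomycin (25 μM) maximum over baseline; ≥3 experiments in triplicate.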

Activity, inactive:
C[C@@H](O)[C@@H]1NC(=O)[C@H](CCCCN)NC(=O)[C@@H](Cc2c[nH]c3ccccc23)NC(=O)[C@H](Cc2ccc(NC(N)=O)cc2)NC(=O)[C@H](NC(=O)[C@@H](Cc2ccc(Cl)cc2)NC(N)=O)CSSC[C@@H](C(=O)N[C@@H](Cc2ccc3ccccc3c2)C(N)=O)NC1=O
C[C@@H](O)[C@@H]1NC(=O)[C@H](CCCCN)NC(=O)[C@@H](Cc2c[nH]c3ccccc23)NC(=O)[C@H](Cc2ccc(NC(N)=O)cc2)NC(=O)[C@H](NC(=O)[C@H](N)Cc2ccc(Cl)cc2)CSSC[C@@H](C(=O)N[C@@H](CC2CCCCC2)C(N)=O)NC1=O
C[C@@H](O)[C@@H]1NC(=O)[C@H](CCCCN)NC(=O)[C@@H](Cc2c[nH]c3ccccc23)NC(=O)[C@H](Cc2ccc(NC(=O)NO)cc2)NC(=O)[C@H](NC(=O)[C@H](N)Cc2ccc(Cl)cc2)CSSC[C@@H](C(=O)N[C@@H](Cc2ccc3ccccc3c2)C(N)=O)NC1=O
CC(C)C[C@@H]1NC(=O)[C@H](NC(=O)[C@H](N)Cc2ccc(Cl)cc2)CSSC[C@@H](C(=O)N[C@@H](Cc2ccc3ccccc3c2)C(N)=O)NC(=O)[C@H]([C@@H](C)O)NC(=O)[C@H](CCCCN)NC(=O)[C@@H](Cc2c[nH]c3ccccc23)NC1=O
C[C@@H](O)[C@@H]1NC(=O)[C@H](CCCCN)NC(=O)[C@@H](Cc2ccc(NC(N)=O)cc2)NC(=O)[C@H](Cc2ccc(NC(=O)[C@@H]3CC(=O)NC(=O)N3)cc2)NC(=O)[C@H](NC(=O)[C@H](N)Cc2ccc([N+](=O)[O-])cc2)CSSC[C@@H](C(=O)N[C@@H](Cc2ccc3ccccc3c2)C(N)=O)NC1=O
C[C@@H](O)[C@@H]1NC(=O)[C@H](CCCCN)NC(=O)[C@H](Cc2c[nH]c3ccc(F)cc23)NC(=O)[C@H](Cc2ccc(NC(N)=O)cc2)NC(=O)[C@H](NC(=O)[C@H](N)Cc2ccc(Cl)cc2)CSSC[C@@H](C(=O)N[C@@H](Cc2ccc3ccccc3c2)C(N)=O)NC1=O
C[C@@H](O)[C@@H]1NC(=O)[C@H](CCCCN)NC(=O)[C@@H](Cc2c[nH]c3ccccc23)NC(=O)[C@H](Cc2ccc(NC(N)=O)cc2)NC(=O)[C@H](NC(=O)[C@H](N)Cc2ccc(Cl)cc2)CSSC[C@@H](C(=O)N[C@@H](Cc2ccc(NC(=O)[C@@H]3CC(=O)NC(=O)N3)cc2)C(N)=O)NC1=O
C[C@@H](O)[C@@H]1NC(=O)[C@H](CCCCN)NC(=O)[C@@H](Cc2c[nH]c3ccccc23)NC(=O)[C@H](Cc2ccc(NC(N)=O)cc2)NC(=O)[C@H](NC(=O)[C@H](N)Cc2ccc(Cl)cc2)CSSC[C@@H](C(=O)N[C@H](Cc2ccc(NC(N)=O)cc2)C(N)=O)NC1=O
C[C@@H](O)[C@@H]1NC(=O)[C@H](CCCCN)NC(=O)[C@@H](Cc2c[nH]c3ccccc23)NC(=O)[C@@H](N(C)C(=O)c2ccccc2)NC(=O)[C@H](NC(=O)[C@H](N)Cc2ccc(Cl)cc2)CSSC[C@@H](C(=O)N[C@@H](Cc2ccc3ccccc3c2)C(N)=O)NC1=O
C[C@@H](O)[C@@H]1NC(=O)[C@H](CCCCN)NC(=O)[C@@H](Cc2c[nH]c3ccccc23)NC(=O)[C@H](Cc2ccc(NC(N)=O)cc2)NC(=O)[C@H](NC(=O)[C@H](N)Cc2ccc(Cl)cc2)CSSC[C@@H](C(=O)N[C@@H](Cc2ccc(NC(N)=O)cc2)C(N)=O)NC1=O
C[C@@H](O)[C@@H]1NC(=O)[C@H](CCCCN)NC(=O)[C@@H](Cc2c[nH]c3ccccc23)NC(=O)[C@H](Cc2ccc(NC(N)=O)cc2)NC(=O)[C@H](NC(=O)[C@H](N)Cc2ccc(Cl)cc2)CSSC[C@@H](C(=O)N[C@H](Cc2ccc(NC(N)=O)cc2)C(=O)NCC(=O)O)NC1=O
C[C@@H](O)[C@@H]1NC(=O)[C@H](CCCCN)NC(=O)[C@@H](Cc2ccc(NC(N)=O)cc2)NC(=O)[C@H](Cc2ccc(O)cc2)NC(=O)[C@H](NC(=O)[C@H](N)Cc2ccc(Cl)cc2)CSSC[C@@H](C(=O)N[C@@H](Cc2ccc3ccccc3c2)C(N)=O)NC1=O
